In ChEMBL document CHEMBL1139464, “SAR and 3D-QSAR studies on thiadiazolidinone derivatives: exploration of structural requirements for glycogen synthase kinase 3 inhibitors” (J Med Chem, 2005):

Legend:
[1] = molecular target: Glycogen synthase kinase-3 (Oryctolagus cuniculus); test: Inhibition of rabbit GSK3
[2] = molecular target: Dual specificity mitogen-activated protein kinase kinase 1 (Homo sapiens) (UniProt Q02750); test: Inhibition of MEK1K at 10 uM
Method in brief: (§1)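 Pan-kinase selectivity screen run at an outside lab using previously described assays for each kinase. Activated kinase phosphorylates its appropriate peptide or protein substrate with test substance at 10 µM. Percent inhibition is taken against control incubations in which the inhibitor is replaced by DMSO, with staurosporine as reference. Reported as the mean of duplicate determinations.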

[3] = molecular target: Tyrosine-protein kinase Lck (Homo sapiens) (UniProt P06239); test: Inhibition of protein kinase p56 at 10 uM
Tyrosine-protein kinase Lck (Homo sapiens), sequence (P06239 2-509 limits assumed): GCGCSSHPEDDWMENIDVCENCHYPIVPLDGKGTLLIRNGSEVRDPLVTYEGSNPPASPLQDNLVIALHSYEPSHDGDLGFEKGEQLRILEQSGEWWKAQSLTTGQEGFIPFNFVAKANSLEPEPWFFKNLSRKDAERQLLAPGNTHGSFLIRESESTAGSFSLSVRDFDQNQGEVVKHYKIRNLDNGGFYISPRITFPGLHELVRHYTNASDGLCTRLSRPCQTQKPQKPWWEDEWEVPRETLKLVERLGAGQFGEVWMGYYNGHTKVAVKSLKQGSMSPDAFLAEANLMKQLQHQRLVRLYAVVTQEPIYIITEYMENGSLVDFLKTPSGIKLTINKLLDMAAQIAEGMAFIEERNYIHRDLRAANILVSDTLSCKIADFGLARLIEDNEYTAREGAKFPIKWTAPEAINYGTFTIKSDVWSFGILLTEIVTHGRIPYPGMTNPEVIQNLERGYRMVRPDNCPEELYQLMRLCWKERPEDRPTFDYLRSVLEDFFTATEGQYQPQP
Method in brief: as §1

[4] = molecular target: Tyrosine-protein kinase ABL1 (Homo sapiens) (UniProt P00519); test: Inhibition of Abl kinase at 10 uM
Tyrosine-protein kinase ABL1 (Homo sapiens), sequence (P00519 whole entry): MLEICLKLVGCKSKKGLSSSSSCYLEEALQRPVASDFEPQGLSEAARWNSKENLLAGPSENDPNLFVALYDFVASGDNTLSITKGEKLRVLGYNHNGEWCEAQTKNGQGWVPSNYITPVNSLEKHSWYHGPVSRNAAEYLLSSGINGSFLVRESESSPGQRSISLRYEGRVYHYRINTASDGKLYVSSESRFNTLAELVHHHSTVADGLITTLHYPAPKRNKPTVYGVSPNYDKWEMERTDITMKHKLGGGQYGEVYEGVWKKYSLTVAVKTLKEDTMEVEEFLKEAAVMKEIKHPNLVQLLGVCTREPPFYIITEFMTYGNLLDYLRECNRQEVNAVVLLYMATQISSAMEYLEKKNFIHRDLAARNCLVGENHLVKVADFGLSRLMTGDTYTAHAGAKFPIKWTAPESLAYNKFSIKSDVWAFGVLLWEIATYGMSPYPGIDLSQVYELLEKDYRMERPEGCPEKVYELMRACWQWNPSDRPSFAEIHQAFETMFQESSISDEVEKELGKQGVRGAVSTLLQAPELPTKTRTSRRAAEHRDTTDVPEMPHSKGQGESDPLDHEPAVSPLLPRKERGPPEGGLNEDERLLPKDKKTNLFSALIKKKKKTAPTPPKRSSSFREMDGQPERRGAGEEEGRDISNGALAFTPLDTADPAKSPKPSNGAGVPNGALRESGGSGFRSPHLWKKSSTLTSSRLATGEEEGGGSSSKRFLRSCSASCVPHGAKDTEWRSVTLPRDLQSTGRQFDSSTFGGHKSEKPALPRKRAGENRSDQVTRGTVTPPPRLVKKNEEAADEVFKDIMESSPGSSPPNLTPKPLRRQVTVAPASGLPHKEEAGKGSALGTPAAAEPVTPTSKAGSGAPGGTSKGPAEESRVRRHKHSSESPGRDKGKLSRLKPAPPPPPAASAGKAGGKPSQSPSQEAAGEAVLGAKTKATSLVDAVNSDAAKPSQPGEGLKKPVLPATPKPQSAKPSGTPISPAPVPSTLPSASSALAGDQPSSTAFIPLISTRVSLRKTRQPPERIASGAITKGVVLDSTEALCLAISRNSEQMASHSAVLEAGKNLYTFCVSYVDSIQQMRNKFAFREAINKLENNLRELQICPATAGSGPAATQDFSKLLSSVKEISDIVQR
Method in brief: as §1

[5] = molecular target: CaM kinase II (Homo sapiens) (UniProt Q13557+Q13555+Q13554+Q9UQM7); test: Inhibition of CAMK2 at 10 uM; type: protein assay
Method in brief: as §1

[6] = molecular target: Epidermal growth factor receptor (Homo sapiens) (UniProt P00533); test: Inhibition of EGF tyrosine kinase at 10 uM
Epidermal growth factor receptor (Homo sapiens), sequence (P00533 whole entry): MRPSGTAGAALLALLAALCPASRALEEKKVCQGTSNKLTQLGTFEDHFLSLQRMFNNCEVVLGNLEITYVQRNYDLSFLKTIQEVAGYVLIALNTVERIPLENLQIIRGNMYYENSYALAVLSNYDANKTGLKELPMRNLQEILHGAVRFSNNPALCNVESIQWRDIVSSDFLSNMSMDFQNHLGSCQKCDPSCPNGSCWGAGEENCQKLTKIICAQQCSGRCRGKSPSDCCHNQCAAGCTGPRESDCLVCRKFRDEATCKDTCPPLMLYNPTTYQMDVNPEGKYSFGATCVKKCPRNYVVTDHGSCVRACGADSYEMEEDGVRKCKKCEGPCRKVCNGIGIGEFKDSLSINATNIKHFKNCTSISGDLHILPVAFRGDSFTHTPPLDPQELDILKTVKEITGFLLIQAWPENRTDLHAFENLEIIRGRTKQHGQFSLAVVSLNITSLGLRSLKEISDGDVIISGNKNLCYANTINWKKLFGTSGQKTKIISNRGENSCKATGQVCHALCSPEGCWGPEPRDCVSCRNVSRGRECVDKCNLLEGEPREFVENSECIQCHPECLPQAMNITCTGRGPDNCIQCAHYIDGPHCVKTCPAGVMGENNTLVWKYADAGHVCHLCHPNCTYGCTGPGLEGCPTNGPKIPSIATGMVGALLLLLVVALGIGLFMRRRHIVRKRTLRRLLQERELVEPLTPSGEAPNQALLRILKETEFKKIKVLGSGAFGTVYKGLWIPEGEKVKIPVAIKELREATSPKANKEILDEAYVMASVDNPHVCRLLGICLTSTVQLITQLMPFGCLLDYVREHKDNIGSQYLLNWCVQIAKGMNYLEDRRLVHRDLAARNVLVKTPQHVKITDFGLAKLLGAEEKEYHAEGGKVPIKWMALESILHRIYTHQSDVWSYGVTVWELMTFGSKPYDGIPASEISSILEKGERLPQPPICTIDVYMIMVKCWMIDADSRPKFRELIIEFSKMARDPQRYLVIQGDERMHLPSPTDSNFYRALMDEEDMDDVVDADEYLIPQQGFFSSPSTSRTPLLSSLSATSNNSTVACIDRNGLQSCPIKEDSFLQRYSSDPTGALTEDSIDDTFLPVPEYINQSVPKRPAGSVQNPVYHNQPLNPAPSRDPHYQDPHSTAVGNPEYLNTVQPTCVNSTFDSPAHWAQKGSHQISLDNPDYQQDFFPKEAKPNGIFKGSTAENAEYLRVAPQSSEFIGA
Method in brief: as §1

[7] = molecular target: Insulin receptor (Homo sapiens) (UniProt P06213); test: Inhibition of IRK at 10 uM
Insulin receptor (Homo sapiens), sequence (P06213 28-758 limits assumed): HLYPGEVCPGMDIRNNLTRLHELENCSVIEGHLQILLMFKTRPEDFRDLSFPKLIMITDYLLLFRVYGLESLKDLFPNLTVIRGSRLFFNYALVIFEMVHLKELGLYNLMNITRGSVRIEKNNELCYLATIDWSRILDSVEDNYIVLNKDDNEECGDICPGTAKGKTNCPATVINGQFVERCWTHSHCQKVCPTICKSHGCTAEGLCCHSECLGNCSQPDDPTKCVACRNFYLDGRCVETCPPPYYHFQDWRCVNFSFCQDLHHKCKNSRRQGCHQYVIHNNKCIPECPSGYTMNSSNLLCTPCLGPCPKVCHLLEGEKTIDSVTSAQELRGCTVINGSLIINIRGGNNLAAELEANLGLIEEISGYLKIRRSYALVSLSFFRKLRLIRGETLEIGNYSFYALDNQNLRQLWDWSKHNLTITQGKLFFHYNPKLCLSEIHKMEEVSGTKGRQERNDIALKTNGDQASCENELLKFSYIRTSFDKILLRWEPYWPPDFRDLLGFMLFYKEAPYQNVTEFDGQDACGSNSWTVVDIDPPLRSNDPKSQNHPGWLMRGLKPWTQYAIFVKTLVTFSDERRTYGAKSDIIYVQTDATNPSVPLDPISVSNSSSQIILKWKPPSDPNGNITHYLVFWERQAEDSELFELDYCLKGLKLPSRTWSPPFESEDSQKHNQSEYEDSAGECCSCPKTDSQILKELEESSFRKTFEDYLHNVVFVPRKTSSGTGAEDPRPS
Insulin receptor (Homo sapiens), sequence (P06213 763-1382 limits assumed): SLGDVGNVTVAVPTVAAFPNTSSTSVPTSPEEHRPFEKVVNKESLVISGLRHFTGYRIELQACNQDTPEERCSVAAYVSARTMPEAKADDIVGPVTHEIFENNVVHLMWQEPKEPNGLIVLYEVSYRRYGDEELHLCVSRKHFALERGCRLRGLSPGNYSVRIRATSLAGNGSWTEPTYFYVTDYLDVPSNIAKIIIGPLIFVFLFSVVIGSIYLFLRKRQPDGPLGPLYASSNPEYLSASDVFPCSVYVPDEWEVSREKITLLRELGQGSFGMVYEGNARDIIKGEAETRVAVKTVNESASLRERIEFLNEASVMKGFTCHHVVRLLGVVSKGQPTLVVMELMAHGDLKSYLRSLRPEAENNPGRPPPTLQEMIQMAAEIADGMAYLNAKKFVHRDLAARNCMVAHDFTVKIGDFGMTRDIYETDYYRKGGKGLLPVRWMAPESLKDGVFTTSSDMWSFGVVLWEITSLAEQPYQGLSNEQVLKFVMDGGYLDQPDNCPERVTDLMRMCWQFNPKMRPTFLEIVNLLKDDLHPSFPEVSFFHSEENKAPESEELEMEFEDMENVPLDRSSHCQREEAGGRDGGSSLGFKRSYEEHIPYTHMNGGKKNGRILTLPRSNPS
Method in brief: as §1

[8] = molecular target: Mitogen-activated protein kinase; ERK1/ERK2 (Homo sapiens) (UniProt P27361+P28482); test: Inhibition of MAPK at 10 uM; type: protein assay
Method in brief: as §1

Dual specificity mitogen-activated protein kinase kinase 1 (Homo sapiens), sequence (Q02750 whole entry): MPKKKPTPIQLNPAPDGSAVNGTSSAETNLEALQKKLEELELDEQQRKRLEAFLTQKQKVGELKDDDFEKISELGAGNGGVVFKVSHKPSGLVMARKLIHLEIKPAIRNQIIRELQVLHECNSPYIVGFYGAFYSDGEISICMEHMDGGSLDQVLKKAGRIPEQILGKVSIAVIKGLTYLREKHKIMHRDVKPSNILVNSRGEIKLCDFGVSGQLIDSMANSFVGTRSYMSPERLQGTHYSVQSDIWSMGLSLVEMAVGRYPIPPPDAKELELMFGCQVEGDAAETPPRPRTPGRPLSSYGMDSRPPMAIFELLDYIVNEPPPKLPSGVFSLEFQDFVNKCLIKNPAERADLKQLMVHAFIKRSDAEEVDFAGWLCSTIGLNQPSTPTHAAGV

SMILES	IC50 [1]	other results
C1=CCN(Cc2ccccc2)C1	> 100 µM	
O=C1CSC(=O)N1 [THIAZOLIDINEDIONE]	100 µM	
Cn1sc(=O)n(Cc2ccccc2)c1=O		inhibition [2]: < 10%; inhibition [3]: 35%; inhibition [4]: < 10%; inhibition [5]: 16%; inhibition [6]: 25%; inhibition [7]: 20%; inhibition [8]: < 10%
O=c1sn(Cc2ccccc2)c(=O)n1Cc1ccccc1	10 µM	inhibition [2]: < 10%; inhibition [3]: 27%; inhibition [4]: < 10%; inhibition [5]: 35%; inhibition [6]: < 10%; inhibition [7]: 19%; inhibition [8]: < 10%
Cn1sc(=O)n(-c2ccc(Br)cc2)c1=O	1.1 µM	
CCn1sc(=O)n(-c2ccc([N+](=O)[O-])cc2)c1=O	8.5 µM	inhibition [2]: < 10%; inhibition [4]: < 10%; inhibition [5]: < 10%; inhibition [6]: 40%; inhibition [7]: 46%; inhibition [8]: 10%
Cn1sc(=O)n(-c2ccc(F)cc2)c1=O	4 µM	
CCOC(=O)CN1C(=O)C=CC1=O	3 µM	
O=C(Cn1c(=O)n(-c2ccccc2)c(=O)n1CC(=O)c1ccccc1)c1ccccc1	100 µM	
CCn1sc(=O)n(Cc2ccccc2)c1=O [KRM-7777]	7 µM	
O=C1CNC(=O)N1Cc1ccccc1	100 µM	
Cc1ccc(-n2c(=O)sn(C)c2=O)cc1	5 µM	
O=C1CSC(=O)N1Cc1ccccc1	100 µM	
Cn1sc(=O)n(-c2ccc(Cl)cc2)c1=O	4 µM	
CCOC(=O)Cn1c(=O)sn(C)c1=O	2 µM	inhibition [2]: 19%; inhibition [3]: < 10%; inhibition [4]: < 10%; inhibition [5]: 15%; inhibition [6]: 19%; inhibition [7]: 50%; inhibition [8]: < 10%
Cn1c(=O)n(-c2ccccc2)c(=O)n1C	100 µM	
COc1ccc(CCN2C(=O)C=CC2=O)cc1	3 µM	
O=C(O)CN1C(=O)CSC1=S [RHODANINE-3-ACETIC ACID]	100 µM	
COc1ccc(CN2C(=O)C=CC2=O)cc1	2.5 µM	
Cn1sc(=O)n(C2CCCCC2)c1=O	100 µM	
O=C1CSC(=S)N1CCc1ccccc1	35 µM	
Cn1sc(=O)n(-c2ccccc2Br)c1=O	6 µM	
O=c1ssc(=O)n1Cc1ccccc1	12 µM	

SMILES	IC50 [1]	other results
Cn1sc(=O)n(-c2ccc(C(F)(F)F)cc2)c1=O	6 µM	inhibition [2]: < 10%; inhibition [3]: < 10%; inhibition [4]: < 10%; inhibition [5]: < 10%; inhibition [6]: 17%; inhibition [7]: 36%; inhibition [8]: < 10%
Cn1c(=O)ssc1=O	100 µM	
O=C1CCC(=O)N1Cc1ccccc1	> 50 µM	
O=C1CCCN1Cc1ccccc1	> 100 µM	
O=C(CN1C(=O)CSC1=S)c1ccccc1	50 µM	
CCn1c(=O)sn(C2CCCCC2)c1=O	10 µM	inhibition [2]: < 10%; inhibition [3]: < 10%; inhibition [4]: < 10%; inhibition [5]: 23%; inhibition [6]: < 10%; inhibition [7]: < 10%; inhibition [8]: < 10%
Cn1sc(=O)n(-c2cccc3ccccc23)c1=O	2 µM	
CCCn1sc(=O)n(CC)c1=O	10 µM	
Cn1sc(=O)n(-c2ccccc2)c1=O	2 µM	
O=C(c1ccccc1)n1c(=O)n(-c2ccccc2)c(=O)n1C(=O)c1ccccc1	100 µM	
O=C1C=CC(=O)N1CCCCCc1ccccc1	3 µM	
Cn1sc(=O)n(-c2cccc(Br)c2)c1=O	4 µM	
O=C1C=CC(=O)N1CCc1ccccc1	2 µM	
COc1ccc(CCN2C(=O)CSC2=S)cc1	100 µM	
NN1C(=O)CSC1=S [AMINORHODANINE]	100 µM	
CCn1sc(=O)n(CC)c1=O	25 µM	
CCn1c(=O)sn(C(C)C)c1=O	35 µM	
CCn1sc(=O)n(-c2ccccc2)c1=O	6 µM	
O=C1C=CC(=O)C1	12 µM	
O=c1ssc(=O)n1-c1ccccc1	12 µM	
O=C1CCC(=O)C1	> 100 µM	
CCn1c(=O)sn(C)c1=O	5 µM	
O=C1CNC(=O)N1 [HYDANTOIN]	100 µM	
